Test results: article PMC9896170 (Xenobiotica; the fate of foreign compounds in biological …, 2022)

Columns and labels:
[1] = target: T1, human CYP1B1 (Homo sapiens, UniProt Q16678); experiment: Oxidation of flavonoids by reconstituted purified CYP1B1, products by LC-MS/MS; assay type: in vitro ADME; settings: LC-MS/MS product detection
T1 sequence (Q16678 1-543): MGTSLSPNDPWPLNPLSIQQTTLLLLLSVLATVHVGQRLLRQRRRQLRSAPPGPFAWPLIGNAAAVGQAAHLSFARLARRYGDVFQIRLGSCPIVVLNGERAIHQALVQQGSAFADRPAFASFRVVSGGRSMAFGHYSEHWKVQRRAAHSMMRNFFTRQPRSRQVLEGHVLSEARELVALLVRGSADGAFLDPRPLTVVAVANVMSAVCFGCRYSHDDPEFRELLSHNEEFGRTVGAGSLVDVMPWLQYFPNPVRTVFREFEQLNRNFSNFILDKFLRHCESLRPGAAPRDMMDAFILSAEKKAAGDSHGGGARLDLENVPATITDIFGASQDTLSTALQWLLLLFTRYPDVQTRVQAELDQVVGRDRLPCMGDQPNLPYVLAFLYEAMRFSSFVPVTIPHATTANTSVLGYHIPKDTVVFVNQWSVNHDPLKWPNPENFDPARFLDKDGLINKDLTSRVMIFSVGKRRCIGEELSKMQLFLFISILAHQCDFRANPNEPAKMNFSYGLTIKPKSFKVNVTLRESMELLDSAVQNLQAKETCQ

[2] = target: T2, human CYP2A13 (Homo sapiens, UniProt Q16696); experiment: Oxidation of flavonoids by reconstituted purified CYP2A13, products by LC-MS/MS; assay type: in vitro ADME; settings: LC-MS/MS product detection
T2 sequence (Q16696 1-494): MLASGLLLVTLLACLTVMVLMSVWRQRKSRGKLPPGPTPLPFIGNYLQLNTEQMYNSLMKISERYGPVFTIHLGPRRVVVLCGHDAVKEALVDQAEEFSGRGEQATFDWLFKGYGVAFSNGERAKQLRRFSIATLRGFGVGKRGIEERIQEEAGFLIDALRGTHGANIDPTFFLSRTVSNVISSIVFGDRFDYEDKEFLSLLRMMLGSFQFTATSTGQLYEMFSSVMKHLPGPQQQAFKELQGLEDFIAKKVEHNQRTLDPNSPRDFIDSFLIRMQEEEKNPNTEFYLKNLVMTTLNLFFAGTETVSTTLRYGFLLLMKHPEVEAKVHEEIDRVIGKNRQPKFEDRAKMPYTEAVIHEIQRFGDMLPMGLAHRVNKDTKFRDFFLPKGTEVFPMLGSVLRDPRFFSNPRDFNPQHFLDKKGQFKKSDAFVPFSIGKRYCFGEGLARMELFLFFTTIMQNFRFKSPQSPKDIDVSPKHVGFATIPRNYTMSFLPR
Outline: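 Reconstituted system of purified E. coli-expressed human CYP2A13 (50 pmol), NADPH-P450 reductase (100 pmol), cytochrome b5 (100 pmol) and DLPC (50 μg). Flavonoid at 60 μM, 1 min preincubation, then NADPH-generating system added; 37 °C, 20 min. Stopped with ice-cold CH3CN, spun, supernatant run on positive-ESI LC-MS/MS. Products were identified from fragment ion spectra; rates were quantified with available standards, three separate determinations.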

`COc1ccc(-c2cc(=O)c3c(O)cc(O)cc3o2)cc1OC` [3′4′diMe57diOHF, 3′,4′-dimethoxy-5,7-dihydroxyflavone] was tested, and the “Extent of oxidation by CYP1B1 (in words)” value [1] was “only small amounts of products” and the “Extent of oxidation by CYP2A13 (in words)” value [2] was “only small amounts of products”.
`COc1ccc(-c2cc(=O)c3ccccc3o2)cc1OC` [3′4′diMeF, 3′,4′-Dimethoxyflavone] was tested, and the “Extent of oxidation by CYP1B1 (in words)” value [1] was “good substrate”.
